Legend:
[1] = biological target: T1, UDP-glucuronosyltransferase 1A6 (Homo sapiens, UniProt P19224); assay: Activity at UGT1A6 in human liver microsomes at 50 uM incubated for 3 mins prior to NADPH-addition measured up to 120 mins by HPLC/UV analysis; assay type: ADME, Microsome
T1 sequence (P19224 whole entry): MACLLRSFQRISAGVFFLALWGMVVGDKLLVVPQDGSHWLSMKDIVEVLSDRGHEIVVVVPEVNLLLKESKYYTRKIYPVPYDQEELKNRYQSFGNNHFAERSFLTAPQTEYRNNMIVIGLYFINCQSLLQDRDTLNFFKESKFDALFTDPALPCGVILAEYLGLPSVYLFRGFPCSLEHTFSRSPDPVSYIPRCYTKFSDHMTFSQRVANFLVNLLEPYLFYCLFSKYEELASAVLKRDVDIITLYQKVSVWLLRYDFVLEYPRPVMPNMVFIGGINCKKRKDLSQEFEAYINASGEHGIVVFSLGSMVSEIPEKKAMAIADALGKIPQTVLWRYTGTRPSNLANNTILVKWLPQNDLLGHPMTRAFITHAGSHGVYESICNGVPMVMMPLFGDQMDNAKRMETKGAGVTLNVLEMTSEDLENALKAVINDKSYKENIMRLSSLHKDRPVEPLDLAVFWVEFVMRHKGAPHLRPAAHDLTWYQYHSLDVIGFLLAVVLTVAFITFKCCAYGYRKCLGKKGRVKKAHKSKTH

[2] = biological target: T2, UDP-glucuronosyltransferase 1A1 (Homo sapiens, UniProt P22309); assay: Activity at UGT1A1 in human liver microsomes at 50 uM incubated for 3 mins prior to NADPH-addition measured up to 120 mins by HPLC/UV analysis; assay type: ADME, Microsome
T2 sequence (P22309 whole entry): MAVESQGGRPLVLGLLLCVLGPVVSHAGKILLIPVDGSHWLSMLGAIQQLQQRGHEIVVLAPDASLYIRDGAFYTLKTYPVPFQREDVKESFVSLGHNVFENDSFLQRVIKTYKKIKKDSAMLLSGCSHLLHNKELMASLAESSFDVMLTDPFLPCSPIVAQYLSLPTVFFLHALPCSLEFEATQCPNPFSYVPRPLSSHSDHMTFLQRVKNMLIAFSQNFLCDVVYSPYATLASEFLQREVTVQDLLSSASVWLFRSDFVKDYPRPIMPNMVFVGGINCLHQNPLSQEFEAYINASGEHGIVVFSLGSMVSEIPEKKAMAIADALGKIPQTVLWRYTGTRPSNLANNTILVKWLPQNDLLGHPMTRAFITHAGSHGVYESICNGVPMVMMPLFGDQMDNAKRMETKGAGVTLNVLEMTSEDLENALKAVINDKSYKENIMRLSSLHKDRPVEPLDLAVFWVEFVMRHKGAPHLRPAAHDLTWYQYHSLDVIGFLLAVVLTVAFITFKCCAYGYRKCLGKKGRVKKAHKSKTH

[3] = biological target: T3, Cytochrome P450 3A4 (Homo sapiens, UniProt P08684); assay: Inhibition of CYP3A4 in human liver microsomes using triazolam as substrate incubated for 3 mins prior to NAPDH-addition measured after 30 mins by RP-HPLC analysis; assay type: ADME, Microsome
T3 sequence (P08684 whole entry): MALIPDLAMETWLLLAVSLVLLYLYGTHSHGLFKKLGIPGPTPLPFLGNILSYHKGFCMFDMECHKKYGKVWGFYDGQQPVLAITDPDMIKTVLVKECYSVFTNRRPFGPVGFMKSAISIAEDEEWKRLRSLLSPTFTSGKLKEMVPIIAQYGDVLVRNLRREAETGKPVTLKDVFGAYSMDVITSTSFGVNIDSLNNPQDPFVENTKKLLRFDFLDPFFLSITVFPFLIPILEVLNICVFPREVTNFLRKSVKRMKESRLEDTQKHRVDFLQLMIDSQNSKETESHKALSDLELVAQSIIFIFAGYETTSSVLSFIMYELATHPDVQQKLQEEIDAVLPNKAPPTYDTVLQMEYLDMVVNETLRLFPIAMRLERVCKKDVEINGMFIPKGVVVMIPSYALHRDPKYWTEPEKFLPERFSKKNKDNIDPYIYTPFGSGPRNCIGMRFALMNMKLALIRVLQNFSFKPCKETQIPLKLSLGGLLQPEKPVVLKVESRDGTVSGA
In short: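 For CYP3A4 with triazolam as substrate (50 mM stock; 200 μM listed), pooled human liver microsomes were used at 0.4 mg/mL protein. Incubation was 30 min with varying inhibitor concentrations, and IC50 came from kinetic analysis.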

[4] = biological target: T3, Cytochrome P450 3A4; assay: Inhibition of CYP3A4 in human liver microsomes using testosterone as substrate incubated for 3 mins prior to NAPDH-addition measured after 30 mins by RP-HPLC analysis; assay type: ADME, Microsome
In short: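 CYP3A4 inhibition used pooled human liver microsomes at 0.3 mg/mL protein with testosterone as substrate (50 mM stock; 100 μM listed). Incubation ran 30 min across varying inhibitor concentrations, and kinetic analysis gave the IC50.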

[5] = Metabolic stability in human liver microsomes assessed as compound remaining at 200 uM incubated for 3 mins prior to NADPH-addition measured after 3 hrs by RP-HPLC analysis; assay type: ADME, Microsome; conditions: read-out: Stability
In short: (§1)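 Pooled human liver microsomes were preincubated with test compound, and the reaction was started with NADPH at 37 °C. Samples were taken at several times up to 3 h and quenched with cold acetonitrile. Precipitated protein was removed by centrifugation, then HPLC with UV detection measured parent remaining, from which the in vitro half-life was derived.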

[6] = biological target: Cytochrome P450 2D6 (Homo sapiens, UniProt P10635); assay: Inhibition of CYP2D6 in human liver microsomes using dextromethorphan as substrate incubated for 3 mins prior to NAPDH-addition measured after 60 mins by RP-HPLC analysis
Sequence of Cytochrome P450 2D6 (P10635 whole entry): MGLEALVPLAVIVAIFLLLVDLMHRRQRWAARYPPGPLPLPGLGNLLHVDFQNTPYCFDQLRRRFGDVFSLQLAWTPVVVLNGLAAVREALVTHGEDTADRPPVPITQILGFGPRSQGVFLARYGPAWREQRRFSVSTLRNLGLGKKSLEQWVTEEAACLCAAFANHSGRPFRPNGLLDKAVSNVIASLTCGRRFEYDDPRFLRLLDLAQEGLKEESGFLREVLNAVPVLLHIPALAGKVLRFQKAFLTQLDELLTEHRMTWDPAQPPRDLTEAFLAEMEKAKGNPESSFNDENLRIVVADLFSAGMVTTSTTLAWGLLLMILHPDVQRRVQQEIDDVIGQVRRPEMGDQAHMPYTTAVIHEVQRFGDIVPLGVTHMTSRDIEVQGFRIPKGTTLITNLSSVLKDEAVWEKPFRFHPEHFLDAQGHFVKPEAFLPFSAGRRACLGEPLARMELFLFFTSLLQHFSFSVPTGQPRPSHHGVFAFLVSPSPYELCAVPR

[7] = biological target: T4, UDP-glucuronosyltransferase 1A9 (Homo sapiens, UniProt O60656); assay: Activity at UGT1A9 in human liver microsomes at 50 uM incubated for 3 mins prior to NADPH-addition measured up to 120 mins by HPLC/UV analysis; assay type: ADME, Microsome
T4 sequence (O60656 whole entry): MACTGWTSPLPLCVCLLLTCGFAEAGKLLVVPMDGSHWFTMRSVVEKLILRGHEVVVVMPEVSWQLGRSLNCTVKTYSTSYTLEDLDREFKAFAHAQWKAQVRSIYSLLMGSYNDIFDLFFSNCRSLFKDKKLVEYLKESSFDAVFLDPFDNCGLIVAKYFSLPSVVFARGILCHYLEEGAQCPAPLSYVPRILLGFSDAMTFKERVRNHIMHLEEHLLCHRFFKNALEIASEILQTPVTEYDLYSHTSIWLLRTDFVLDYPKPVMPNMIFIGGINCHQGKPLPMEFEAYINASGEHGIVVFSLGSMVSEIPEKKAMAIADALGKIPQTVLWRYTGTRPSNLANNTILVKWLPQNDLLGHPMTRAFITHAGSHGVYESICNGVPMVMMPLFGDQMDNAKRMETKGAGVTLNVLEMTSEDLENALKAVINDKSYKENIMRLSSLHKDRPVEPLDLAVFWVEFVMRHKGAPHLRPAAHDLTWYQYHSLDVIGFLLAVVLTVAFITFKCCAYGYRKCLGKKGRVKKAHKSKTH

[8] = biological target: Human immunodeficiency virus type 1 integrase (Human immunodeficiency virus 1) (UniProt Q7ZJM1); assay: (§2) Inhibition of HIV1 integrase-mediated strand transfer
Sequence of Human immunodeficiency virus type 1 integrase (Human immunodeficiency virus 1) (Q7ZJM1 as listed by the source): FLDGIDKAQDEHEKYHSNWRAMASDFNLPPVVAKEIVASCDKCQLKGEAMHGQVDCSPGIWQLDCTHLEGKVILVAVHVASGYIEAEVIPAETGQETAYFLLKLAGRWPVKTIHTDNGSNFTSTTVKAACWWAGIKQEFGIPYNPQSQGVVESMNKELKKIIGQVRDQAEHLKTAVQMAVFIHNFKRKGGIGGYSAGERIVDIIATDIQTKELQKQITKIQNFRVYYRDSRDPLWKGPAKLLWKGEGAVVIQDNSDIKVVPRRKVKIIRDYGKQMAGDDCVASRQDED

[9] = biological target: Human immunodeficiency virus type 1 integrase (Human immunodeficiency virus 1, UniProt Q7ZJM1); assay: as §2
Sequence of Human immunodeficiency virus type 1 integrase (Q7ZJM1 whole entry): as the sequence (Q7ZJM1 as listed by the source) above

[10] = tested on: Liver microsomes; assay: Half life in human liver microsomes at 200 uM incubated for 3 mins prior to NADPH-addition by RP-HPLC analysis; assay type: ADME, Microsome; conditions: 0.05 h; in short: as §1
[11] = biological target: T3, Cytochrome P450 3A4; assay: Activation of CYP3A4 in human liver microsomes incubated for 3 mins prior to NAPDH-addition measured after 30 mins by RP-HPLC analysis; assay type: ADME, Microsome; conditions: 0.5 h
[12] = tested on: Liver microsomes; assay: Drug metabolism in human liver microsomes assessed as 3-acetyl-5-(2,4-difluorobenzyl)-1-(2-fluorobenzyl)pyridin-2(1H)-one production at 200 uM incubated for 3 mins prior to NADPH-addition by RP-HPLC analysis; assay type: ADME, Microsome; conditions: 0.05 h

O=C(O)/C(O)=C/C(=O)c1cc(Cc2ccc(F)cc2F)cn(Cc2ccccc2F)c1=O
Activity [1]: Not Active
Activity [2]: Not Active
IC50 [3]: > 200 µM
IC50 [4]: > 200 µM
remaining at 3 h, 200 µM [5]: 80%
IC50 [6]: > 200 µM
Activity [7]: Not Active
IC90 [8]: 0.097 µM
IC50 [9]: 0.006 µM
t1/2 [10]: > 3 h
Activity [11]: Not Active
Drug metabolism [12]: Active

Reference: ChEMBL document CHEMBL2040715, “Discovery of a Potent HIV Integrase Inhibitor that Leads to a Prodrug with Significant anti-HIV Activity” (ACS Med Chem Lett, 2011)
